Reference: ChEMBL document CHEMBL1649422, “Synthesis and molecular modeling of novel tetrahydro-β-carboline derivatives with phosphodiesterase 5 inhibitory and anticancer properties” (J Med Chem, 2011)
pIC50: −log10 of the molar value.

Columns and labels:
[1] = molecular target: T1, Dual 3',5'-cyclic-AMP and -GMP phosphodiesterase 11A (Homo sapiens, UniProt Q9HCR9); experiment: Inhibition of human recombinant PDE11A-mediated hydrolysis of cGMP after 30 mins by fluorescence polarization assay
Procedure, shortened: (§1)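 Recombinant human enzyme levels were PDE3B 10 units/mL, PDE4B 400 units/mL and PDE11A 50 units/mL. Enzyme was preincubated with compound or vehicle for 30 min. Substrate was then added: 50 nM TAMRA-cGMP and/or 50 nM fluorescein-cAMP. Fluorescence polarization was read. IC50 came from a 10-concentration series in quadruplicate, fitted to a four-parameter logistic.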

[2] = molecular target: T2, cGMP-inhibited 3',5'-cyclic phosphodiesterase 3B (Homo sapiens, UniProt Q13370); experiment: Inhibition of human recombinant PDE3B-mediated hydrolysis of cGMP after 30 mins by fluorescence polarization assay
Procedure, shortened: as §1, with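 “fluorescein-cAMP. Reactions ran 1.5 h at 30 °C, followed by IMAP binding reagent for 30 min at 30 °C.” for “fluorescein-cAMP.”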

[3] = molecular target: T2, cGMP-inhibited 3',5'-cyclic phosphodiesterase 3B; experiment: Inhibition of human recombinant PDE3B-mediated hydrolysis of cAMP after 30 mins by fluorescence polarization assay
Procedure, shortened: as §1, with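 “fluorescein-cAMP. Reactions ran 1.5 h at 30 °C, followed by IMAP binding reagent for 30 min at 30 °C.” for “fluorescein-cAMP.”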

[4] = molecular target: 3',5'-cyclic-AMP phosphodiesterase 4B (Homo sapiens, UniProt Q07343); experiment: Inhibition of human recombinant PDE4B-mediated hydrolysis of cAMP after 30 mins by fluorescence polarization assay; procedure, shortened: as §1
MDA-MB-231 [5] = experiment: Growth inhibition of human MDA-MB-231 cells after 72 hrs by luminescence assay; format: functional, cell-based; details: MDA-MB-231, 72 h
Procedure, shortened: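 MDA-MB-231 cells grown in RPMI 1640 with 5% FBS, 2 mM glutamine and antibiotics at 37 °C, 5% CO2. Cells were harvested at 70–90% confluence, used only if viability >95%, and seeded at 5000 cells/well. Dosing followed 18–24 h later, with final DMSO 0.1%. Viability was read after 72 h by CellTiter-Glo luminescence. IC50 came from eight concentrations in quadruplicate, fitted to a four-parameter logistic.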

[6] = molecular target: T3, cGMP-specific 3',5'-cyclic phosphodiesterase (Homo sapiens, UniProt O76074); experiment: Inhibition of human recombinant PDE5 at 10 uM after 30 mins by fluorescence polarization assay
[7] = molecular target: T1, Dual 3',5'-cyclic-AMP and -GMP phosphodiesterase 11A; experiment: Inhibition of human recombinant PDE11A-mediated hydrolysis of cAMP after 30 mins by fluorescence polarization assay; procedure, shortened: as §1
MDA-MB-231 [8] = experiment: Growth inhibition of human MDA-MB-231 cells at 10 uM after 72 hrs by luminescence assay; format: functional; details: MDA-MB-231, 72 h
[9] = molecular target: T3, cGMP-specific 3',5'-cyclic phosphodiesterase; experiment: Inhibition of human recombinant PDE5 after 30 mins by fluorescence polarization assay
Procedure, shortened: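 Recombinant human PDE5A at 12.5 units/mL was preincubated 30 min with compound or vehicle. Then 50 nM TAMRA-cGMP was added and the mix incubated 1.5 h at 30 °C. IMAP binding reagent was added for 30 min at 30 °C and fluorescence polarization read. IC50 came from a 10-concentration series in quadruplicate, fitted to a four-parameter logistic.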

[10] = molecular target: T3, cGMP-specific 3',5'-cyclic phosphodiesterase; experiment: Inhibition of human recombinant PDE5A-mediated hydrolysis of cGMP after 30 mins by fluorescence polarization assay

T2 sequence (Q13370 whole entry): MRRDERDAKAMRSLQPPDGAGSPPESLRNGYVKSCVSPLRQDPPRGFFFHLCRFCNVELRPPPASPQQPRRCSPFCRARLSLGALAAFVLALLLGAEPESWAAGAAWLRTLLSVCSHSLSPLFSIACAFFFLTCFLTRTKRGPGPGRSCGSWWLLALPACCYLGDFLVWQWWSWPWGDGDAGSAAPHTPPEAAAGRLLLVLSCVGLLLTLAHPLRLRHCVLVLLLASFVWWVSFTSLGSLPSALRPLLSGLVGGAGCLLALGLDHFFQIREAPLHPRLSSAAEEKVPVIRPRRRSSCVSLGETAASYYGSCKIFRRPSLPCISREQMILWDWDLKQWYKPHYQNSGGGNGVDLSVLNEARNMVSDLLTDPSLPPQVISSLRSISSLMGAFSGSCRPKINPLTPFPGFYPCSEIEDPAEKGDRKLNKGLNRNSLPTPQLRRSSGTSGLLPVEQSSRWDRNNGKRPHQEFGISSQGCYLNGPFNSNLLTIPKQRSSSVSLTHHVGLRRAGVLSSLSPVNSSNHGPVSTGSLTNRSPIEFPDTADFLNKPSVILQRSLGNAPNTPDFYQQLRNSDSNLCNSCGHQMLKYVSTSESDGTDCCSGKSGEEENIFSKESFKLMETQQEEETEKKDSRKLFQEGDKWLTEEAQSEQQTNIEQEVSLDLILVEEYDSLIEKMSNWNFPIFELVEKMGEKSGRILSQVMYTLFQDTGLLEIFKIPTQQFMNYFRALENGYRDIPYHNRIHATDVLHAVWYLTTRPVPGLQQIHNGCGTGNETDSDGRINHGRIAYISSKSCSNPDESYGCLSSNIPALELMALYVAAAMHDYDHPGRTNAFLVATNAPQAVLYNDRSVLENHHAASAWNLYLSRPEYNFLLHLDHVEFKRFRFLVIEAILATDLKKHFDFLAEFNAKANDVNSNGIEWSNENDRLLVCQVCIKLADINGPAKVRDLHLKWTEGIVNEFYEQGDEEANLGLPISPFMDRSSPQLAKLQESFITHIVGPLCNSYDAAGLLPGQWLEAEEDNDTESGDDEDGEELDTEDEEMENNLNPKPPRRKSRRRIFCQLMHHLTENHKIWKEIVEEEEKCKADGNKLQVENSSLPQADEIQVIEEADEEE
T1 sequence (Q9HCR9 whole entry): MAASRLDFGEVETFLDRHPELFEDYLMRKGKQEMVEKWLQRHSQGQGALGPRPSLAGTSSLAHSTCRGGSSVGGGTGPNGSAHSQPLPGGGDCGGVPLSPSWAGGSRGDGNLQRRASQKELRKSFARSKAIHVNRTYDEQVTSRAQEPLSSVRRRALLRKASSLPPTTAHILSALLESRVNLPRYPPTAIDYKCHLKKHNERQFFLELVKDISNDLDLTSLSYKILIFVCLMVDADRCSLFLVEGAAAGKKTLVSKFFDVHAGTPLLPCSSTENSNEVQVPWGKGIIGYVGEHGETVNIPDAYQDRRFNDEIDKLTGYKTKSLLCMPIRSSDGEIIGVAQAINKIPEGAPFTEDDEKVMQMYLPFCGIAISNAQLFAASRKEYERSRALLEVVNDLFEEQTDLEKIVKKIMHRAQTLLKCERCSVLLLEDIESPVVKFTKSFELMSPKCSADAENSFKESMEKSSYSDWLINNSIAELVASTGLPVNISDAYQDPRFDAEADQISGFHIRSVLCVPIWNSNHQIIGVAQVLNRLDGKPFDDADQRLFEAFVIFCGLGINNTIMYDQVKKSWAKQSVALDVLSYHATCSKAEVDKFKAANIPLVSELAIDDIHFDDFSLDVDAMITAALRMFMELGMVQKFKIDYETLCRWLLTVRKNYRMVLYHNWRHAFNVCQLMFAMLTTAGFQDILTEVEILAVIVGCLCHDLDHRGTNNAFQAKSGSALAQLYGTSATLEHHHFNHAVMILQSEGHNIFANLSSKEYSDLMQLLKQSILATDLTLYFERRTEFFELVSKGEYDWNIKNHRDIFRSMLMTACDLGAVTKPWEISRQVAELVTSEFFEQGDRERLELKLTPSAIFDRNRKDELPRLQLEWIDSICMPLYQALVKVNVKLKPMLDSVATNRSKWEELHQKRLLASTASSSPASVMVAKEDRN
3',5'-cyclic-AMP phosphodiesterase 4B, sequence (Q07343 whole entry): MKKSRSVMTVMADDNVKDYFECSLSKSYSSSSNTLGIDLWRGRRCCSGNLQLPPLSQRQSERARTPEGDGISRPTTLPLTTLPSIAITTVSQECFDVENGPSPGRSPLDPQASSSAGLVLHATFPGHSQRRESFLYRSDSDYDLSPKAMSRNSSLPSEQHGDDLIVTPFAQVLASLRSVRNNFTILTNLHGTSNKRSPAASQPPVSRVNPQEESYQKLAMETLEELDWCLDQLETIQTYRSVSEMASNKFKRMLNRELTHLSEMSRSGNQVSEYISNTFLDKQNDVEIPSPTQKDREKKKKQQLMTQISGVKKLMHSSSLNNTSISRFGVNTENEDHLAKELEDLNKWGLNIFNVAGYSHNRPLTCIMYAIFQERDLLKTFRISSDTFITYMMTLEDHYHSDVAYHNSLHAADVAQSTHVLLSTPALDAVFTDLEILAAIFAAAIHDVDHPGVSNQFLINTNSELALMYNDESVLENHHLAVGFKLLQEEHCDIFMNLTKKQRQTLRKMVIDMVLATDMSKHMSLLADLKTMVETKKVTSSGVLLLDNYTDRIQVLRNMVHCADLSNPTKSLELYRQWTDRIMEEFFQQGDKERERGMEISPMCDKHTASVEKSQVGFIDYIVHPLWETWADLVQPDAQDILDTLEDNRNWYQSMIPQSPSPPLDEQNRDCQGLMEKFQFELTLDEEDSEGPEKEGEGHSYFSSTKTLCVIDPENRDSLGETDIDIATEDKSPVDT

SMILES | pIC50 [1] | pIC50 [2] | pIC50 [3] | pIC50 [4] | pIC50 (MDA-MB-231 [5]) | inhibition [6] | pIC50 [7] | inhibition at 10 µM (MDA-MB-231 [8]) | pIC50 [9] | pIC50 [10]
CCN1C(=O)[C@@H]2Cc3c([nH]c4ccccc34)[C@@H](c3ccc(Cl)cc3Cl)N2C1=O | 5.82 | < 4.30 | < 4.30 | 5.44 | 5.27 | 95% | 4.89 | 68% | 8.15 | 8.15
CC(C)(C)N1C(=O)[C@H]2Cc3c([nH]c4ccccc34)[C@H](c3ccc(Cl)cc3Cl)N2C1=O | – | – | – | – | 6.19 | 73% | – | 65% | 5.83 | –
CN1CC(=O)N2[C@@H](c3ccc(Cl)cc3Cl)c3[nH]c4ccccc4c3C[C@H]2C1=O | – | – | – | – | 5.15 | 82% | – | 70% | 6.07 | –
CCN1CC(=O)N2[C@@H](c3ccc(Cl)cc3Cl)c3[nH]c4ccccc4c3C[C@@H]2C1=O | – | – | – | – | 5.81 | 90% | – | 66% | 6.59 | –
CCN1CC(=O)N2[C@H](c3ccc(Cl)cc3Cl)c3[nH]c4ccccc4c3C[C@@H]2C1=O | 7.96 | < 4.30 | < 4.30 | < 4.30 | – | 91% | 6.98 | 30% | 8.70 | 8.70
CC(C)(C)N1C(=O)[C@H]2Cc3c([nH]c4ccccc34)[C@@H](c3ccc(Cl)c(Cl)c3)N2C1=O | – | – | – | – | 5.49 | 82% | – | 99% | 5.73 | –
CCN1C(=O)[C@H]2Cc3c([nH]c4ccccc34)[C@@H](c3ccc(Cl)cc3Cl)N2C1=O | 6.51 | < 4.30 | < 4.30 | 4.47 | – | 95% | 5.70 | 39% | 8.00 | 8.00
CC(C)(C)N1C(=O)[C@@H]2Cc3c([nH]c4ccccc34)[C@H](c3ccc(Cl)c(Cl)c3)N2C1=O | – | – | – | – | 5.84 | 80% | – | 70% | 5.64 | –
CCCCN1CC(=O)N2[C@@H](c3ccc(Cl)cc3Cl)c3[nH]c4ccccc4c3C[C@@H]2C1=O | – | – | – | – | 5.92 | 69% | – | 65% | 5.95 | –
CC(C)(C)N1C(=O)[C@H]2Cc3c([nH]c4ccccc34)[C@@H](c3ccc(Cl)cc3Cl)N2C1=O | – | – | – | – | 5.65 | 80% | – | 68% | 6.23 | –
CC(C)(C)N1C(=O)[C@@H]2Cc3c([nH]c4ccccc34)[C@@H](c3ccc(Cl)cc3Cl)N2C1=O | – | – | – | – | 5.90 | 95% | – | 69% | 7.15 | –
CN1CC(=O)N2[C@H](c3ccc4c(c3)OCO4)c3[nH]c4ccccc4c3C[C@@H]2C1=O | – | < 4.30 | < 4.30 | – | – | – | – | – | – | –
CCCCN1CC(=O)N2[C@@H](c3ccc(Cl)cc3Cl)c3[nH]c4ccccc4c3C[C@H]2C1=O | – | – | – | – | 5.48 | 78% | – | 82% | 5.35 | –
